Source: ChEMBL document CHEMBL3244096, “Modifications of primaquine as antimalarials. 1. 5-Phenoxy derivatives of primaquine” (J Med Chem, 1977)
Calls of active or inactive are those of the source.

How the values were obtained:
Plasmodium cynomolgi [1] = experiment: Antimalarial activity against sporozoite stage of Plasmodium cynomolgi infected in rhesus monkey assessed as radical curative activity at 0.75 mg/kg measured for 90 days; assay type: functional, organism-based; parameters: dose 0.75 mg/kg
In short: (§1)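 Rhesus monkeys infected by sporozoite inoculation of Plasmodium cynomolgi and dosed at the mg/kg levels given. Results are recorded as cures per number of animals, or as the day of relapse. An animal with no relapse within 90 days is counted as cured.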

Plasmodium berghei [2] = experiment: Antimalarial activity against blood schizont stage of Plasmodium berghei infected in mouse assessed as mean survival days of host at 40 mg/kg (reference value: 6.1 days); assay type: functional
Plasmodium berghei [3] = experiment: Antimalarial activity against blood schizont stage of Plasmodium berghei infected in mouse assessed as mean survival days of host at 80 mg/kg (reference value: 6.1 days); assay type: functional
Mus musculus [4] = experiment: Toxicity in mouse infected with blood schizont stage of Plasmodium berghei assessed as mortality at 320 mg/kg measured prior to 6th day; assay type: organism-based; parameters: dose 320 mg/kg; conditions: in vivo
In short: (§2)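 In P. berghei-infected mice, five per group, deaths occurring before day 6 after infection are recorded as drug-toxic deaths.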

Plasmodium berghei [5] = experiment: Antimalarial activity against blood schizont stage of Plasmodium berghei infected in mouse assessed as mean survival days of host at 20 mg/kg (reference value: 6.1 days); assay type: functional
Mus musculus [6] = experiment: Toxicity in mouse infected with blood schizont stage of Plasmodium berghei assessed as mortality at 160 mg/kg measured prior to 6th day; assay type: organism-based; parameters: dose 160 mg/kg; conditions: in vivo; in short: as §2
Mus musculus [7] = experiment: Toxicity in mouse infected with blood schizont stage of Plasmodium berghei assessed as mortality at 640 mg/kg measured prior to 6th day; assay type: organism-based; parameters: dose 640 mg/kg; conditions: in vivo; in short: as §2
Plasmodium cynomolgi [8] = experiment: Antimalarial activity against sporozoite stage of Plasmodium cynomolgi infected in rhesus monkey assessed as radical curative activity at 0.25 mg/kg measured for 90 days; assay type: functional, organism-based; parameters: dose 0.25 mg/kg; in short: as §1
Plasmodium cynomolgi [9] = experiment: Antimalarial activity against sporozoite stage of Plasmodium cynomolgi infected in rhesus monkey assessed as radical curative activity at 0.125 mg/kg measured for 90 days; assay type: functional, organism-based; parameters: dose 0.125 mg/kg; in short: as §1
Plasmodium cynomolgi [10] = experiment: Antimalarial activity against sporozoite stage of Plasmodium cynomolgi infected in rhesus monkey assessed as radical curative activity at 0.5 mg/kg measured for 90 days; assay type: functional, organism-based; parameters: dose 0.5 mg/kg; in short: as §1
Plasmodium berghei [11] = experiment: Antimalarial activity against blood schizont stage of Plasmodium berghei infected in mouse assessed as mean survival days of host at 160 mg/kg (reference value: 6.1 days); assay type: functional
Plasmodium berghei [12] = experiment: Antimalarial activity against blood schizont stage of Plasmodium berghei infected in mouse assessed as complete disease cure at 320 mg/kg measured 60 days post infection infection; assay type: functional, organism-based; parameters: dose 320 mg/kg
In short: (§3)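 Mice infected with blood-stage Plasmodium berghei, five animals per group, following the Osdene et al. method. Cures are the number of mice alive 60 days after infection. Deaths before day 6 are scored as toxic. Activity is read as the increase in mean survival time over untreated controls, and a group counts as active when its MST exceeds twice the control MST.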

Plasmodium berghei [13] = experiment: Antimalarial activity against blood schizont stage of Plasmodium berghei infected in mouse assessed as complete disease cure at 640 mg/kg measured 60 days post infection infection; assay type: functional, organism-based; parameters: dose 640 mg/kg; in short: as §3
Plasmodium cynomolgi [14] = experiment: Antimalarial activity against sporozoite stage of Plasmodium cynomolgi infected in rhesus monkey assessed as radical curative activity at 1 mg/kg measured for 90 days; assay type: functional, organism-based; parameters: dose 1 mg/kg; in short: as §1
Plasmodium cynomolgi [15] = experiment: Antimalarial activity against sporozoite stage of Plasmodium cynomolgi infected in rhesus monkey assessed as radical curative activity at 10 mg/kg measured for 90 days; assay type: functional, organism-based; parameters: dose 10 mg/kg; in short: as §1
Plasmodium berghei [16] = experiment: Antimalarial activity against blood schizont stage of Plasmodium berghei infected in mouse assessed as mean survival days of host at 640 mg/kg (reference value: 6.1 days); assay type: functional
Plasmodium berghei [17] = experiment: Antimalarial activity against blood schizont stage of Plasmodium berghei infected in mouse assessed as mean survival days of host at 320 mg/kg (reference value: 6.1 days); assay type: functional

| Structure (SMILES) | Activity (Plasmodium cynomolgi [1]) | Survival (Plasmodium berghei [2]) [days] | Survival (Plasmodium berghei [3]) [days] | Activity (Mus musculus [4]) | Survival (Plasmodium berghei [5]) [days] | Activity (Mus musculus [6]) | Activity (Mus musculus [7]) | Activity (Plasmodium cynomolgi [8]) | Activity (Plasmodium cynomolgi [9]) | Activity (Plasmodium cynomolgi [10]) | Survival (Plasmodium berghei [11]) [days] | Activity (Plasmodium berghei [12]) | Activity (Plasmodium berghei [13]) | Activity (Plasmodium cynomolgi [14]) | Activity (Plasmodium cynomolgi [15]) | Survival (Plasmodium berghei [16]) [days] | Survival (Plasmodium berghei [17]) [days] |
| --- | --- | --- | --- | --- | --- | --- | --- | --- | --- | --- | --- | --- | --- | --- | --- | --- | --- |
| COc1cc(NC(C)CCCN)c2ncccc2c1 (configuration not stated) [PRIMAQUINE] | Active | 5 | 9.4 | Toxic | 4 | Toxic | Toxic | inactive |  |  |  |  |  |  |  |  |  |
| COc1cc(NC(C)CCCN)c2ncccc2c1Oc1ccc(F)cc1.O.O=C(O)CC(O)(CC(=O)O)C(=O)O (configuration not stated) |  | 5.7 | 7.5 |  | 2.1 |  |  |  | inactive | inactive | 8.9 | Active | Active |  |  |  |  |
| COc1cc(NC(C)CCCN)c2ncccc2c1Oc1ccc(NC(C)=O)cc1 (configuration not stated) | inactive |  |  |  |  |  |  | inactive | inactive | inactive |  |  |  | inactive | inactive |  |  |
| COc1cc(NC(C)CCCN)c2ncccc2c1Oc1ccccc1.O.O=P(O)(O)O (configuration not stated) |  | 1.5 | 1.7 |  | 0.3 |  |  |  |  |  | 5.1 |  |  |  |  | 9.9 | 7.5 |
| COc1cc(NC(C)CCCN)c2ncccc2c1Oc1ccc(Cl)cc1 (configuration not stated) |  | 4.7 | 5.5 |  | 0.7 |  |  | inactive |  | Active | 7.1 |  |  | Active | Active |  | 8.1 |
